Source: PubChem (several laboratories)
NR2E3 ag-1 – agonists of human nuclear receptor NR2E3; Q9Y5X4; GST-NR2E3/biotin-RetCOR TR-FRET, 1536-well; inhibition of corepressor binding, % at 4.78 µM; 0.12% of 320,000 active; AID 2300;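 active means percent inhibition above the cutoff of mean plus 3 SD of all tested compounds, set per screening campaign, cut at about 20% in these data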;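 further: 0% = DMSO wells and 100% = biotin wells as full block of FRET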
Target sequence (Q9Y5X4 whole entry, looked up): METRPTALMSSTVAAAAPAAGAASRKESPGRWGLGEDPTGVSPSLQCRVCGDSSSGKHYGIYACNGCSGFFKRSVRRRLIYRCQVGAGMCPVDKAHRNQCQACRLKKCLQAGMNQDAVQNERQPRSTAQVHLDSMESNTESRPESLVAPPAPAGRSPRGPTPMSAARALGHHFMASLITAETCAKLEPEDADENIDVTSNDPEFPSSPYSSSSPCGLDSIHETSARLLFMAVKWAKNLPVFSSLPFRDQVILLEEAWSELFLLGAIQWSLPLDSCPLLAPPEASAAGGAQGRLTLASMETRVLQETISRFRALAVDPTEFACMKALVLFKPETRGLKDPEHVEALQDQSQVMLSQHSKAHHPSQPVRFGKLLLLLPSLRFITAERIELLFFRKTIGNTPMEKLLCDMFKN
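System: GST-tagged NR2E3 plus biotinylated RetCOR corepressor; Amount: 1.35 nM GST-tagged NR2E3 final; Dosing: single nominal compound dose of 4.8 µM; Schedule: 5 h incubation at 4 °C; Technique: TR-FRET with europium anti-GST and streptavidin-D2, 340 nm excitation; Controls: biotin wells as high control, 0.6% DMSO wells as low control.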
PG9 Ab binder – PG9 antibody binding by small molecule | TR-FRET gp120-PG9 antibody binding | inhibition, % at 6.7 µM | 0.43% of 360,000 active; in the data active means inhibition above about 8.5%
Rev-erbA mod – Rev-erb alpha (human) modulation. Rev-erbα–FITC-DNA binding, fluorescence polarization, 90 min. activity, % at 10 µM. 0.79% of 370,000 active. AID 1259318;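 active means activity above about 14%, limit read from the data; passing the limit was not always enough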;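 further: 0% = DMSO wells with 35 nM protein and 100% = DMSO wells with 750 nM protein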
NR2E3 ag-2 – activates human NR2E3 receptor; Q9Y5X4; CHO-S Gal4-NCOR/VP16-NR2E3 two-hybrid, luciferase; inhibition of corepressor binding, % at 3.98 µM; 0.35% of 360,000 active; AID 602229;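 active means inhibition above the mean of all tested compounds plus 3 SD, cut at about 70% in these data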;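 further: 0% = DMSO with NR2E3 transfected cells and 100% = cells lacking NR2E3 construct; higher means lower luciferase signal from less NR2E3 corepressor binding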
Starred values were filed as active, the others as inactive; x = no result shown. This is a sample that favours compounds with a hit; in the whole collection about 1.4% have one here.

SMILES	NR2E3 ag-1	PG9 Ab binder	Rev-erbA mod	NR2E3 ag-2
CC(C)c1ccccc1NS(=O)(=O)c1cccs1	6	-2	1	-10
Cc1ccccc1Cn1cc(NC(=O)c2cc(-c3ccco3)on2)cn1	1	-4	0	2
COCCn1c(C)cc(C2=NNC(=NC3CC3)SC2)c1C	-4	1	-2	92*
COc1ccc(-n2nc(C(=O)NCC(=O)Nc3cc(OC)ccc3OC)c3ccccc3c2=O)cc1	1	0	4	-13
COC(=O)c1ccc(Nc2cc(C)nc(-c3ccccc3O)n2)cc1	1	45*	25	-20
COC(=O)c1c(C)oc2ccc(N(C(=O)c3ccncc3)S(=O)(=O)c3ccccc3)cc12	-1	-3	4	70*
O=C(COC(=O)C1Cc2ccccc2CN1C(=O)c1ccccc1)Nc1ccc(SC(F)F)cc1 (centres undefined)	1	-2	4	17
COc1ccc(/C=C\C(=O)O[C@@H]2C(O)C(O[C@@H]3OC(C)[C@H](O[C@@H]4OCC(O[C@H]5O[C@H](CO)[C@@H](O)C(O)C5O)C(O)C4O)C(O)C3O)[C@H](OC(=O)[C@]34CCC(C)(C)C[C@@H]3C3=CCC5[C@@]6(C)CC(O)C(O[C@@H]7OC(CO)C(O)[C@H](O)[C@H]7O)[C@@](C)(C(=O)O)C6CC[C@@]5(C)[C@]3(CO)CC4)O[C@H]2C)cc1 (some centres undefined)	x	x	x	96*
Cc1cc(/C(N)=N/OC(=O)Nc2cccc(C(F)(F)F)c2)no1	3	1	2	-8
CCOC(=O)N1CCN(C(=O)c2ccc(NS(=O)(=O)c3ccc(F)cc3)cc2)CC1	2	2	-2	-21
COc1ccc(C(=O)c2nccc3cc(OC)c(OC)cc23)cc1OC	20*	x	x	1
Cc1cc(/C=C2/SC(=S)N(c3cccc(C(F)(F)F)c3)C2=O)c(C)n1-c1cccnc1	-2	x	x	88*
C/C=C(\C)C(=O)OC1[C@H](OC(C)=O)C2(CO)C(CC1(C)C)C1=CCC3C4(C)CCC(O[C@@H]5O[C@H](C(=O)O)[C@@H](O[C@@H]6O[C@H](CO)[C@@H](O)[C@H](O)[C@H]6O)[C@H](O)[C@H]5O[C@H]5O[C@H](CO)[C@@H](O)[C@H](O)[C@H]5O)[C@](C)(CO)C4CCC3(C)[C@]1(C)C[C@H]2O (some centres undefined)	x	x	x	106*
CC1=C(C)/C(=N\OS(=O)(=O)c2ccccc2)C=CC1=O	0	x	x	74*
CCOc1ccccc1C(=O)OCC(=O)Nc1cccc(S(=O)(=O)N2CCCC2)c1	x	2	5	-14
O=C(CCCCC(=O)NCCCc1ccccc1)NCCCc1ccccc1	4	-3	4	-14
Nc1ncnc2c1ncn2C1C=C(CO)C(O)C1O (centres undefined)	x	x	x	74*
Cc1cc(C2=NNC(=NC3CC3)SC2)c(C)n1-c1ccccc1	x	-2	-5	80*
Cc1ccc(-c2nc3sc4c(c3c(=O)n2N)CC(C)(C)OC4)cc1	3	0	15	-3
CCN1CCN(Cc2ccc(NC(=O)c3ccc(C)c(NC(=O)c4cncc(-c5cccs5)c4)c3)cc2C(F)(F)F)CC1	x	x	x	82*
COc1cccc(C(=O)NCc2ccc3c(c2)cc(C)n3C)c1	0	1	-5	-14
CCOC(=O)N1CCC(NC(=O)CCC(=O)N2CCOc3ccccc32)CC1	2	15*	-8	-1
C=CCn1c(SCC(=O)NCc2ccco2)nc2sc(C)c(C)c2c1=O	2	3	-1	-12
Cc1ccc(Nc2cc(C)nn2-c2nc(C)cc(=O)[nH]2)cc1	-5	x	x	109*
COc1cccc(CC(Cc2nc3ccccc3[nH]2)c2nc3ccccc3[nH]2)c1 (centres undefined)	4	0	1	-34
SMILES	NR2E3 ag-1	PG9 Ab binder	Rev-erbA mod	NR2E3 ag-2
CCN(CC)c1ccc(NC(=O)c2cc(Cl)ccc2OC)cc1	0	0	8	-53
Cn1c2ccccc2c(=O)n2c(=O)c3ccccc3cc12	29*	x	x	x
CCc1ccc(S(=O)(=O)/N=C2/C=C(Sc3ncn[nH]3)C(=O)c3ccccc32)cc1	6	x	x	100*
Cc1cc2ncn(S(=O)(=O)N(C)C)c2cc1C	-1	1	2	-15
COC(=O)c1cn(NC(=O)C2CCC(C)CC2)c(=O)c2ccccc12 (centres undefined)	-3	0	5	-19
O=C(CN1C(=O)c2ccccc2S1(=O)=O)NCc1cccnc1	-2	3	4	-16
CCOc1ccc(/C(O)=C2/C(=O)C(=O)N(CCN(CC)CC)C2c2cccs2)cc1 (centres undefined)	5	1	19	-42
